# Calls of active or inactive are those of the source. The rule behind the calls is not given here.
# Columns and labels:
# MCF-10A = experiment: Antiproliferative activity against human MCF10A cells after 24 hrs by MTT assay; type: cell-based
# Method in brief: (§1)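 Cells were seeded at 3000 per well and incubated 24 h at 37 °C. Compounds were added in triplicate with 10% FBS: 0.1-10 or 0.1-20 µM for cancer lines, 3.125-400 µM for MCF-10A. Viability was read by MTT absorbance at 595 nm, with IC50 fitted from the curves. DMSO stocks were 20 mM.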
# MDA-MB-231 [1] = experiment: Anticancer activity against human MDA-MB-231 cells xenografted in BALB/c nude mouse assessed as reduction in tumor volume at 5 mg/kg, po qd administered for 32 days; type: functional; design: scale not given: the % may be the effect or the level left; settings: in the assay text read “tumor weight” for “tumor volume”
# [2] = Oral bioavailability in Sprague-Dawley rat at 10 mg/kg measured after 24 hrs by UPLC analysis; type: ADME, organism-based; settings: in vivo
# [3] = target: T1, Signal transducer and activator of transcription 3 (Homo sapiens, UniProt P40763); settings: 5 uM
# T1 sequence (P40763 whole entry): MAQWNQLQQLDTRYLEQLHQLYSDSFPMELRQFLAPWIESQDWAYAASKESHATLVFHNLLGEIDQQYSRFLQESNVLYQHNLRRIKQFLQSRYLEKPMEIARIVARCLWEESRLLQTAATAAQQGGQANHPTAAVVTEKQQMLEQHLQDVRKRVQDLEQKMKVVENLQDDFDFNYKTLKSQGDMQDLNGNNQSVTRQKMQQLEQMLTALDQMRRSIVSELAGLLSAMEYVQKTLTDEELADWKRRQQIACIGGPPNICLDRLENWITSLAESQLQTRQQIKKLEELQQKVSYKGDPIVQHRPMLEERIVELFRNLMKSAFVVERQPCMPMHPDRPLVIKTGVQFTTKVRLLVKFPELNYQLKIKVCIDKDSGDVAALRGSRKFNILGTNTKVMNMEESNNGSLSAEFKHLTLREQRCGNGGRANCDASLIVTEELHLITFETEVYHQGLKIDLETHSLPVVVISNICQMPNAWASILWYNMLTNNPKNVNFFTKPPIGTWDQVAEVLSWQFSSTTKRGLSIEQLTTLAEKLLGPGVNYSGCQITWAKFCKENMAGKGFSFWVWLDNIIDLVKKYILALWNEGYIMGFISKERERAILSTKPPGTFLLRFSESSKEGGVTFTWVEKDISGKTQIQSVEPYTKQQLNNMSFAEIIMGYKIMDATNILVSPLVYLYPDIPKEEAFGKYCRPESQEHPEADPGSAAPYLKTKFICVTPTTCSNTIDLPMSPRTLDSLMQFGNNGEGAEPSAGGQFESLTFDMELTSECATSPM
# MDA-MB-231 [4] = experiment: Anticancer activity against human MDA-MB-231 cells xenografted in BALB/c nude mouse assessed as reduction in tumor volume at 2.5 mg/kg, po qd administered for 32 days; type: functional; design: scale not given: the % may be the effect or the level left
# Method in brief: (§2)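 Female athymic BALB/c nude mice, 6 weeks old, bearing s.c. flank MDA-MB-231 xenografts (5 x 10^6 cells). Dosing began at about 100 mm3 tumor volume; 8 mice per group, one tumor each. Drug was given orally in saline, with a saline vehicle control, for 32 days. Caliper L and W measured every other day; volume = 0.5236×L×W².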
# [5] = MRT (0 to infinity) in Sprague-Dawley rat plasma at 1 mg/kg, iv measured after 24 hrs by UPLC analysis; type: ADME, organism-based
# Method in brief: (§3)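 Rat plasma sampled from 2 min to 24 h after a single i.v. (1 mg/kg) or p.o. (10 mg/kg) dose. Parameters were derived from the concentration-time profiles. The bioanalytical method was validated to FDA guidelines for selectivity, linearity, LLOQ, accuracy, precision, recovery, matrix effect and stability.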
# [6] = target: T1, Signal transducer and activator of transcription 3; settings: 2.5 to 5 uM
# [7] = Initial plasma concentration in Sprague-Dawley rat at 1 mg/kg, iv measured after 24 hrs by UPLC analysis; type: ADME, organism-based; method in brief: as §3
# [8] = MRT (0 to t) in Sprague-Dawley rat plasma at 1 mg/kg, iv measured after 24 hrs by UPLC analysis; type: ADME, organism-based; method in brief: as §3
# MDA-MB-231 [9] = experiment: Anticancer activity against human MDA-MB-231 cells xenografted in BALB/c nude mouse assessed as reduction in tumor volume at 10 mg/kg, po qd administered for 32 days; type: functional; design: scale not given: the % may be the effect or the level left; method in brief: as §2
# [10] = Clearance in Sprague-Dawley rat plasma at 1 mg/kg, iv measured after 24 hrs by UPLC analysis; type: ADME, organism-based
# Method in brief: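 Parameters were derived from the concentration-time profiles. The bioanalytical method was validated to FDA guidelines for selectivity, linearity, LLOQ, accuracy, precision, recovery, matrix effect and stability.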
# [11] = target: Epidermal growth factor receptor (Homo sapiens) (UniProt P00533); experiment: Inhibition of EGFR in human UW426 cells assessed as reduction in p-Akt level at 1 to 2.5 uM after 24 hrs by immunoblot analysis; type: cell-based
# Sequence of Epidermal growth factor receptor (Homo sapiens) (P00533 whole entry): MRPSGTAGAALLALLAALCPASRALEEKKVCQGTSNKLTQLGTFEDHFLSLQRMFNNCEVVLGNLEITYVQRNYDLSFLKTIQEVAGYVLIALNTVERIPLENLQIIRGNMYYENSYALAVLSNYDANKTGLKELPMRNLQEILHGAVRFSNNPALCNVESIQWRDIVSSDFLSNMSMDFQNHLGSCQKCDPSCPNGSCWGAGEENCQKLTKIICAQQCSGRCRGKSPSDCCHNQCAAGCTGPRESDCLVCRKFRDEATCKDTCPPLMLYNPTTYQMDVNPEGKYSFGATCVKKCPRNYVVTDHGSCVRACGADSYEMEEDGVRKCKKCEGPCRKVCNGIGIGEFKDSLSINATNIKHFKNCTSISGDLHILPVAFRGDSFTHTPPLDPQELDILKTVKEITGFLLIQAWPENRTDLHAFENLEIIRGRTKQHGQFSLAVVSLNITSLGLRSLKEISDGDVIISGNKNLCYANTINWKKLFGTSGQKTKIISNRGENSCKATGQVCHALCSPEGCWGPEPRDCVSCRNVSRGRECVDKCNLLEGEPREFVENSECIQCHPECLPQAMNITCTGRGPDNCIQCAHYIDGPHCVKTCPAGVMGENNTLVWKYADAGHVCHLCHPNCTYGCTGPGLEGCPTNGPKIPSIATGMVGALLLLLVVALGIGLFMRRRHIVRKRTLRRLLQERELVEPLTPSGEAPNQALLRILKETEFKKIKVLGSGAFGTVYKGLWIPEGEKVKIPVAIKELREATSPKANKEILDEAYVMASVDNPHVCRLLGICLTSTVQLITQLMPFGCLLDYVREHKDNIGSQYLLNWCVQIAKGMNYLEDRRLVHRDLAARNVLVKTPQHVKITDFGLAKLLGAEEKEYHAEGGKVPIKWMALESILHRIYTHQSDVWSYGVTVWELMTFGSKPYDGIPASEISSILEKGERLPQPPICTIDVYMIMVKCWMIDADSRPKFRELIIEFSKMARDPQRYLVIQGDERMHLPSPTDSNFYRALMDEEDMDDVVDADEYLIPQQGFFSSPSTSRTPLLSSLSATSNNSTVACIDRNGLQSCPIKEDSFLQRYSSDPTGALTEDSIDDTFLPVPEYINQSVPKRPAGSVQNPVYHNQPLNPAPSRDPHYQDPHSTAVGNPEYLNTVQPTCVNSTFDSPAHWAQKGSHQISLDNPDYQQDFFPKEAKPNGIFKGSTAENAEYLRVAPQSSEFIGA
# Method in brief: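 UW426 cells at 60–80% confluence were treated 24 h at 1-2.5 µM with 10% FBS, against a DMSO control, then immunoblotted.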
# [12] = MRT (0 to infinity) in Sprague-Dawley rat plasma at 10 mg/kg, po measured after 24 hrs by UPLC analysis; type: ADME, organism-based; method in brief: as §3
# Mus musculus = experiment: Acute toxicity in ICR mouse assessed as mortality at 200 to 1000 mg/kg, ip measured up to 2 weeks post-treatment; type: organism-based; settings: in vivo, 336 h
# Method in brief: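 ICR mice of both sexes, 7 weeks old, randomized into groups of 10. Each received a single intraperitoneal dose at 200, 400, 600, 800 or 1000 mg/kg.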
# [13] = target: Epidermal growth factor receptor (Homo sapiens) (UniProt P00533); experiment: Inhibition of EGFR in human MDA-MB-231 cells assessed as reduction in p-Akt level at 2.5 to 5 uM after 12 hrs by immunoblot analysis; type: cell-based
# Method in brief: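 MDA-MB-231 cells at 60–80% confluence were treated 12 h with 10% FBS at 2.5-10 µM or 2.5-5 µM, against a DMSO control. Whole-cell lysates were immunoblotted, with bands quantified as percent of control.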
# [14] = target: T2, Signal transducer and activator of transcription 1-alpha/beta (Homo sapiens) (UniProt P42224); experiment: Inhibition of STAT1 in human MDA-MB-231 cells assessed as reduction in CDK2 mRNA level at 5 to 10 uM by RT-PCR analysis; type: cell-based
# T2 sequence (whole entry): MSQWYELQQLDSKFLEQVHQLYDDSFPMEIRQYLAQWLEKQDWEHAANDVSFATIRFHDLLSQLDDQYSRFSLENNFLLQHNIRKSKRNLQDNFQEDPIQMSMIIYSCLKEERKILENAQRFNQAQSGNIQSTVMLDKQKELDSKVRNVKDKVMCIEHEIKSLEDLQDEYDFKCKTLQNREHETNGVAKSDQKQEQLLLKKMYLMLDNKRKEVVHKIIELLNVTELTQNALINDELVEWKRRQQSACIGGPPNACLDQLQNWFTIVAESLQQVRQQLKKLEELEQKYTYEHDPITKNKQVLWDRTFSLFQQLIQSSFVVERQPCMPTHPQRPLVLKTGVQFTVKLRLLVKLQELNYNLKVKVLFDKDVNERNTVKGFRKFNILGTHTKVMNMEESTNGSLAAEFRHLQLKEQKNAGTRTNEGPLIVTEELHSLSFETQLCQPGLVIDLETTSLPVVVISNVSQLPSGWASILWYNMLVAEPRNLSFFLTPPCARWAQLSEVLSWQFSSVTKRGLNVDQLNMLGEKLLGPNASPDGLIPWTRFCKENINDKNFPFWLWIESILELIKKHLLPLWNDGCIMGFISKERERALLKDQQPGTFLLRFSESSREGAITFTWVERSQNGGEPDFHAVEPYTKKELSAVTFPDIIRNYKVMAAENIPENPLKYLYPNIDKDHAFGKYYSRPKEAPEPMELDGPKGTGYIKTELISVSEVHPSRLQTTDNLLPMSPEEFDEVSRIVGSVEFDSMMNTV
# Method in brief: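 Total RNA was extracted from treated MDA-MB-231 cells and 1 µg reverse-transcribed. qPCR ran 95 °C 5 min, then 40 cycles of 95 °C 10 s, 60 °C 15 s and 72 °C 15 s, followed by a melt curve from 60 to 95 °C.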
# [15] = AUC (0 to t) in Sprague-Dawley rat plasma at 10 mg/kg, po measured after 24 hrs by UPLC analysis; type: ADME, organism-based; design: time < 24 hr, dose 10 mg/kg, route oral; method in brief: as §3
# Rattus norvegicus = experiment: AUMC (0 to infinity) in Sprague-Dawley rat plasma at 1 mg/kg, iv measured after 24 hrs by UPLC analysis; type: ADME, organism-based; settings: in vivo; method in brief: as §3
# [16] = Antiproliferative activity against human UW426 cells after 24 hrs by MTT assay; type: functional, cell-based; settings: UW426, 24 h; method in brief: as §1
compound,measurement,setting,value
NS(=O)(=O)c1cccc2c1C(=O)C=C(Nc1ccccc1N1CCNCC1)C2=O,IC50,MCF-10A,129 µM
same,Activity,MDA-MB-231 [1],60%
same,bioavailability,[2],44.7%
same,inhibition,[3],Active
same,Activity,MDA-MB-231 [4],53%
same,MRT inf,[5],42.6 min
same,inhibition,[6],Active
same,C0 at 24 h,[7],0.382 µg/mL
same,MRT last at 24 h,[8],33 min
same,Activity,MDA-MB-231 [9],70%
same,clearance,[10],5.26 L/h/kg
same,inhibition,[11],inactive
same,MRT inf,[12],135 min
same,Activity,Mus musculus,Non-Toxic
same,inhibition,[13],inactive
same,inhibition,[14],inactive
same,AUC(0-t) at 24 h,[15],0.85 µg·h/mL
same,AUMC,Rattus norvegicus,149 hr2.ng/ml
same,IC50,[16],1.2 µM
